The source made the active and inactive calls.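 How the source made its calls, unless noted: active means viability loss from added drug above about 55%, and viability with drug at most 40%, in both replicates (limit read from the data, passing the limit was not always enough); inconclusive means both conditions met in only one replicate; inactive means neither replicate meets both conditions.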
How the values were obtained:
[1] = HUVEC growth inhibition – cell-based, human, primary screen (AID 575;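 active means viability at or below 30% in both replicate assays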;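 further: 100% = median of untreated cell wells with 0.1% DMSO on each plate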); details: HUVEC proliferation, CellTiter-Glo luminescence, 72 h; at 10 µM; stronger effect = lower value
Summary of the method: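 Test system: HUVEC primary cells. Quantity: 1250 endothelial cells in each well. Dosing: single-point 10 µM, DMSO 0.1% final. Incubation: 72 h treatment at 37 °C. Measured by: CTG luminescence. Control set: DMSO cell controls and MePR drug controls. Plate: collagen-coated 384-well format.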

[2] = growth inhibitors of H69AR lung tumor, primary screen, human, duplicate replicates (AID 580;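 active means viability at or under a set limit in both replicates, limit being median viability minus 3 SD, cut at about 48% in these data, passing the limit was not always enough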;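 further: 100% = mean luminescence of untreated wells and 0% = no signal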); details: H69AR lung tumor cells viability, ATP luminescence, 72 h; at 10 µM; stronger effect = lower value
[3] = reversal of MRP1-mediated doxorubicin resistance, pilot screen, H69AR cells, doxorubicin co-treatment (AID 601); details: CellTiter-Glo, 72 h, at 10 µM; for differential viability (reversal): stronger effect = higher value
[4] = 384-well plate pilot, post-Golgi transport modulator project, inhibition of yeast transport mutant growth (AID 636; in the data active means inhibition above about 31%); details: absorbance 615 nm, about 18 h, stronger effect = higher value
[5] = growth suppression of yeast trafficking mutant, preliminary HTS, modulators of trafficking downstream of Golgi apparatus project, 1536-format plate, OD 615 nm (AID 637; in the data active means inhibition above about 30%); details: yeast transport mutant growth, absorbance 615 nm, 18 h; stronger effect = higher value
[6] = H69AR cells + 2 uM doxorubicin, measured here: viability with 2 uM doxorubicin, stronger effect = lower value
[7] = H69AR cells, compound alone cytotoxicity

SMILES | viability [1] | viability [2] | differential viability (reversal) ([3]; H69AR cells + 2 uM doxorubicin) | viability [3, 6] [%] | viability [3, 7] [%] | inhibition [4] | inhibition [5]
CCC(=O)N1CCc2cc(Br)cc(S(=O)(=O)C3(C(=O)OC)CC3)c21 | 102% (inactive) | 90.8% (inactive) | 8.17% (inactive) | 82.6 | 90.8 | -1.82% (inactive) | 0.79% (inactive)
Cn1c(=O)[nH]c(=O)c2c1nc(NCCCn1ccnc1)n2Cc1cccc(Br)c1 | 90.3% (inactive) | 81.7% (inactive) | 8.09% (inactive) | 73.6 | 81.7 | -5.47% (inactive) | 0.95% (inactive)
CCN(CC(=O)NC(=O)NCc1ccco1)Cc1nc2ccccc2c(=O)[nH]1 | 86.5% (inactive) | 79.7% (inactive) | 2.42% (inactive) | 77.3 | 79.7 | -0.78% (inactive) | 1.43% (inactive)
Cc1ccc(C)c(Cn2c(=O)n(CCC(=O)NCc3ccco3)c(=O)c3sccc32)c1 | 74.6% (inactive) | 87.7% (inactive) | -0.04% (inactive) | 87.7 | 87.7 | -2.86% (inactive) | -0.63% (inactive)
Cn1c(=O)c2ccccc2n(Cc2ccccc2F)c1=O | 101% (inactive) | 85.2% (inactive) | -5.55% (inactive) | 90.8 | 85.2 | -0.66% (inactive) | 1.75% (inactive)
CCc1ccc(NC(=O)CS(=O)CC(=O)NCC2OCCc3ccccc32)cc1 (configuration not stated) | 101% (inactive) | 99.1% (inactive) | 4.08% (inactive) | 95 | 99.1 | -0.93% (inactive) | 1.75% (inactive)
CC(=O)NC1=NC(=O)/C(=C/N2CCCCC2)S1 | 99.5% (inactive) | 95.9% (inactive) | 5.1% (inactive) | 90.8 | 95.9 | -1.97% (inactive) | -2.22% (inactive)
CC(C)(CSc1nncn1N)NS(=O)(=O)c1ccc(Cl)cc1 | 91.9% (inactive) | 98.3% (inactive) | 1.6% (inactive) | 96.7 | 98.3 | -2.27% (inactive) | -0.79% (inactive)
O=C(CNC(=O)c1cccs1)NCCN1CCN(c2ccccc2F)CC1 | 101% (inactive) | 89.3% (inactive) | 12.1% (inactive) | 77.2 | 89.3 | -3.95% (inactive) | 2.54% (inactive)
Cc1cccc(-n2ncc(C#N)c2N)c1 | 109% (inactive) | 104% (inactive) | 3.67% (inactive) | 100 | 104 | -2.76% (inactive) | -1.11% (inactive)
O=C(CN(c1ccc(F)cc1)S(=O)(=O)c1ccc2c(c1)OCCO2)NCC1CCCO1 (configuration not stated) | 96.5% (inactive) | 100% (inactive) | 13.4% (inactive) | 87.1 | 100 | -3.42% (inactive) | 2.54% (inactive)
CCOC(=O)c1cc(-c2ccc(N)cc2)sc1N | 92.5% (inactive) | 93.4% (inactive) | 8.46% (inactive) | 84.9 | 93.4 | -5.07% (inactive) | -0.95% (inactive)
COc1cc(S(=O)(=O)N(C)C)ccc1F | 95.4% (inactive) | 91.7% (inactive) | 9.55% (inactive) | 82.1 | 91.7 | -6.67% (inactive) | 3.65% (inactive)
Cc1cc(/N=C/N(C)C)on1 | 82.4% (inactive) | 93.7% (inactive) | 12% (inactive) | 81.7 | 93.7 | -4.94% (inactive) | 2.06% (inactive)
COc1ccc(Cn2nnnc2C(c2ccncc2)N2CCOCC2)cc1 (configuration not stated) | 90.4% (inactive) | 94.7% (inactive) | 3.26% (inactive) | 91.4 | 94.7 | 0.78% (inactive) | 0.95% (inactive)
C=CCn1c(SCc2cc(=O)n3ccsc3n2)nnc1C1CCCCC1 | 93.1% (inactive) | 96.7% (inactive) | 17.5% (inactive) | 79.1 | 96.7 | -5.19% (inactive) | -0.16% (inactive)
COc1ccc(N2CCN(c3oc(COc4ccccc4)nc3C#N)CC2)cc1 | 84.1% (inactive) | 101% (inactive) | -2.02% (inactive) | 103 | 101 | -5.19% (inactive) | 0.95% (inactive)
CCc1cc(-c2[nH]ncc2-c2ccc3c(c2)OCO3)c(O)cc1O | 4.08% (active) | 23.3% (active) | -14.2% (inactive) | 37.5 | 23.3 | 4.94% (inactive) | 27.1% (inactive)
CCCCNC(=O)C(C#N)c1nc2ccccc2nc1N1CCCC1 (configuration not stated) | 89.2% (inactive) | 100% (inactive) | -1.2% (inactive) | 102 | 100 | -4.93% (inactive) | -4.29% (inactive)
CC(=O)Nc1ccc(S(=O)(=O)N2CCSC2c2ccccc2)cc1 (configuration not stated) | 99.6% (inactive) | 91.5% (inactive) | 5.05% (inactive) | 86.4 | 91.5 | -1.82% (inactive) | 0.32% (inactive)
CC1CCN(CCC(=O)Nc2ccc(Br)cc2)CC1 | 88.6% (inactive) | 89.2% (inactive) | 8.88% (inactive) | 80.4 | 89.2 | -4.47% (inactive) | 0.32% (inactive)

SMILES | viability [1] | viability [2] | differential viability (reversal) ([3]; H69AR cells + 2 uM doxorubicin) | viability [3, 6] [%] | viability [3, 7] [%] | inhibition [4] | inhibition [5]
COc1ccc(CN2C(=O)c3ccccc3C2C(=O)NC2CCCC2)c(OC)c1 (configuration not stated) | 104% (inactive) | 86.2% (inactive) | 1.22% (inactive) | 84.9 | 86.2 | 0.53% (inactive) | -4.6% (inactive)
CCOC(=O)C1CCN(C(=O)c2c(-c3c(Cl)cccc3Cl)noc2C)CC1 | 95.8% (inactive) | 84.8% (inactive) | -6.21% (inactive) | 91.1 | 84.8 | -2.73% (inactive) | -9.68% (inactive)
Nc1nc(C(=O)N2CCOCC2)nn1S(=O)(=O)c1ccc(Cl)cc1 | 99.1% (inactive) | 95.2% (inactive) | -1.83% (inactive) | 97 | 95.2 | -1.3% (inactive) | -0.95% (inactive)
c1ccc(-c2nn3nnnc3c3ccccc23)cc1 | 105% (inactive) | 90.8% (inactive) | 0.43% (inactive) | 90.3 | 90.8 | -1.04% (inactive) | 0.79% (inactive)
O=C(c1cc(-c2cccc(O)c2)on1)N1CCN(C(c2ccccc2)c2ccccc2)CC1 | 98.8% (inactive) | 26.8% (active) | 4.38% (inactive) | 22.4 | 26.8 | 0.26% (inactive) | -3.5% (inactive)
CCCc1ccc(C(C)NC(=O)c2cnccn2)cc1 (configuration not stated) | 87.3% (inactive) | 100% (inactive) | 16.6% (inactive) | 83.5 | 100 | -5.26% (inactive) | 2.06% (inactive)
CCCS(=O)(=O)N1CCN(C(=O)CCC2CCCC2)CC1 | 101% (inactive) | 85% (inactive) | 0.865% (inactive) | 84.1 | 85 | -3.29% (inactive) | -1.11% (inactive)
CCOC(=O)C1C(=O)NC(SCC(=O)Nc2nccs2)=C(C#N)C1c1ccccc1OCC (configuration not stated) | 76.2% (inactive) | 71.3% (inactive) | -1.05% (inactive) | 72.3 | 71.3 | -1.45% (inactive) | 7.78% (inactive)
O=S(=O)(c1ccc2c(c1)OCCO2)N(Cc1ccc(F)cc1)Cc1nnc(-c2cccs2)o1 | 81% (inactive) | 92.1% (inactive) | 8.63% (inactive) | 83.4 | 92.1 | -3.38% (inactive) | 0.79% (inactive)
COC(=O)c1sccc1NC(=O)c1ccncc1 | 115% (inactive) | 86.4% (inactive) | 8.91% (inactive) | 77.5 | 86.4 | -3.95% (inactive) | 5.56% (inactive)
O=C(Sc1nnnn1C1CCCCC1)c1cccs1 | 102% (inactive) | 98.7% (inactive) | 6.21% (inactive) | 92.5 | 98.7 | -6.53% (inactive) | 3.81% (inactive)
CCOC(=O)CC(=O)c1cc(OC)c(OC)c(OC)c1 | 97.1% (inactive) | 107% (inactive) | 11.3% (inactive) | 95.6 | 107 | -0.53% (inactive) | -3.49% (inactive)
COCCn1c(N)c(C(=O)Nc2sc3c(c2C(=O)OC)CCCC3)c2nc3ccccc3nc21 | 82.6% (inactive) | 92.3% (inactive) | -0.35% (inactive) | 92.7 | 92.3 | -4.42% (inactive) | 3.65% (inactive)
O=C(c1ncn[nH]1)N1CCN(c2nc(-c3ccccc3)cs2)CC1 | 104% (inactive) | 94.5% (inactive) | 3.58% (inactive) | 90.9 | 94.5 | -1.73% (inactive) | 9.68% (inactive)
O=C1c2ccccc2C(=O)N1CCC(=O)N1CCc2ccccc21 | 101% (inactive) | 87.3% (inactive) | -5.43% (inactive) | 92.7 | 87.3 | -4.53% (inactive) | 5.08% (inactive)
O=C(Nc1nc2ccc(S(=O)(=O)N3CCCC3)cc2s1)C1CCCO1 (configuration not stated) | 109% (inactive) | 97.7% (inactive) | 3.71% (inactive) | 93.9 | 97.7 | -2.76% (inactive) | 0% (inactive)
CCn1c(Cc2ccccc2)nnc1SCC(=O)Nc1nc2ccccc2s1 | 87.9% (inactive) | 104% (inactive) | 4.48% (inactive) | 99.9 | 104 | -3.03% (inactive) | 6.51% (inactive)
Cc1ccc(-c2nnnn2CS(=O)(=O)c2ccccc2)cc1 | 86.7% (inactive) | 96.4% (inactive) | 5.26% (inactive) | 91.1 | 96.4 | -2.08% (inactive) | -2.22% (inactive)
Cc1cc(=O)oc2c(CN3CCN(C)CC3)c(O)c(Cl)cc12 | 101% (inactive) | 90.7% (inactive) | 6.16% (inactive) | 84.5 | 90.7 | -6.05% (inactive) | -0.95% (inactive)
N#CC1=C(SCc2ccccc2)NC(=O)C(C#N)C12CCCC2 (configuration not stated) | 72.7% (inactive) | 83.1% (inactive) | -9.75% (inactive) | 92.9 | 83.1 | -5% (inactive) | 1.9% (inactive)

— PubChem BioAssay
